Screening results as filed in PubChem BioAssay.
The list is not random: actives were taken first. Their share in the collection is about 1.9%.
CR mimetic SO: reduction of superoxide in aged yeast, primary screen, HTS. S. cerevisiae aged cells, superoxide DHE fluorescence; active compounds read low. 330,000 tested, 0.18% active. superoxide response (% of plate mean), % at 10 µM;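 active means superoxide response under a set limit, about three screen SD below normal, cut at about 65% in these data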;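 further: yeast aged for seven days with compound at 30 °C before DHE staining; 100% = average MFI of all compound-treated wells on the plate with controls excluded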
MIN6 prolif-1: inducers of MIN6 beta-cell proliferation, primary screen, ATP luminescence, uHTS; MIN6 cells proliferation, ATPlite luminescence, 48 h; cells starved in 0.2% serum; 100% = growth in 10% serum; proliferation, % at 10 µM; 330,000 tested, 0.29% active; AID 2380, 2010;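 active means compounds whose signal lies at least 3.5 SD above the mean of all wells on their plate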;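 further: 0% = DMSO-treated cells in low-serum medium and 100% = 10% serum control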
NR1D1 modulator: modulators of Rev-erb alpha DNA binding, primary screen, biochemical, FITC-DNA, fluorescence polarization, uHTS; Nuclear receptor subfamily 1 group D member 1 (Homo sapiens), P20393; AID 1259318, 2017; activity, % at 10 µM; Rev-erbα–FITC-DNA binding, 90 min; 370,000 tested, 0.79% active;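 active means activity above about 14%, limit read from the data; passing the limit was not always enough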;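 further: 0% = DMSO wells with 35 nM protein and 100% = DMSO wells with 750 nM protein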
UCH37 DUB inh: inhibitors of human UCH37 deubiquitinase, primary screen, biochemical, Ub-AMC cleavage, fluorescence; Ubiquitin carboxyl-terminal hydrolase isozyme L5 (Homo sapiens), Q9Y5K5; purified proteasome/UCH37; inhibition, % (concentration not given with the values); 330,000 tested, 0.33% active; AID 588478, 2011;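 active means mean inhibition over replicate wells above about 20%, limit read from the data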;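 further: 0% = compound-free wells with enzyme and 100% = wells lacking proteasome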
Target sequence (Q9Y5K5 whole entry, looked up): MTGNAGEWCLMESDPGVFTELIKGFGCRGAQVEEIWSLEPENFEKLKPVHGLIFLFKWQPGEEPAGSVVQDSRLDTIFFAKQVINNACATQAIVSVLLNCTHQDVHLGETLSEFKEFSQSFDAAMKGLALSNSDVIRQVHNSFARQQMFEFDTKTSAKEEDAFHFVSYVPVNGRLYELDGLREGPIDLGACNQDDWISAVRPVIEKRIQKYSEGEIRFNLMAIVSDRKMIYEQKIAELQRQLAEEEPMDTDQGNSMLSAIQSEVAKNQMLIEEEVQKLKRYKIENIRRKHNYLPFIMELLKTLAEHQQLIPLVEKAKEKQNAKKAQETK
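Signal – fluorescence, ex 355 nm, em 460 nm · System – Proteasome-bound UCH37 · Input – 0.15 nM proteasome as dispensed · Timing – 30 min preincubation with enzyme, 25 min cleavage at room temperature · Read-out basis – percent inhibition of cleavage signal versus uninhibited and no-proteasome wells · Medium – Tris-HCl pH 7.4 with ATP-MgCl2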
PG9 Ab binder: binders of HIV-1 gp120 antibody PG9, primary screen, biochemical, TR-FRET. HIV-1 gp120 / PG9 antibody interaction. TR-FRET gp120-PG9 antibody binding. inhibition, % at 6.7 µM. 360,000 tested, 0.43% active. AID 624416, 2012; in the data active means inhibition above about 8.5%
Rce1 inhib: yeast Rce1p protease inhibitors, primary screen, biochemical, fluorescence, cell-free homogeneous | AID 2563, 2010 | CAAX prenyl protease 2 (Saccharomyces cerevisiae (strain ATCC 204508 / S288c)), Q03530 | 290,000 tested, 0.27% active | yeast membranes, quenched prenylated peptide cleavage fluorescence | calls only;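 active means fall in fluorescence gain of 50% or more versus controls, with final raw signal at or below 3038400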;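 further: plate controls were neutral control wells for no effect and wells lacking membranes for full effect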
MIN6 prolif-2: inducers of beta-cell proliferation in MIN6, confirmation, MIN6 cells, mouse. shares compounds with MIN6 prolif-1. proliferation increase, % at 50 µM. 920 tested, under 10 active. ATPlite luminescence, 48 h; cells kept in 0.2% serum; scaled between 0.2% and 10% serum;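 active means proliferation increase above 40% at any of the four tested concentrations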
Numbers without * were called inactive; i = inactive; x = no result shown; + = active, no number.

SMILES | CR mimetic SO | MIN6 prolif-1 | NR1D1 modulator | UCH37 DUB inh | PG9 Ab binder | Rce1 inhib | MIN6 prolif-2
O=C1CCC(C(=O)N2CCSCC2)CN1Cc1ccc(Cl)cc1 (centres undefined) | 118.3 | 26.6* | -2.2 | 2.4 | -0.5 | i | 0.3
COc1ccc(-c2csc3ncnc(N4CCN(S(=O)(=O)c5cccc(C(F)(F)F)c5)CC4)c23)cc1 | 71.4 | -5.5 | 2.5 | -1.3 | -0.7 | i | x
CCc1nc2ccccc2n1CC(O)COCC1CC=CCC1 (centres undefined) | 117.5 | 12.1* | 3.5 | x | -1.8 | i | -3.1
O=C(NCC1CCCO1)c1ccccc1OCc1ccc(F)cc1 (centres undefined) | 106.1 | 4.2 | -5.6 | -1.2 | -0.6 | i | x
O=C(c1cccc(Cl)c1)N1CCN(c2ccc(N3CCOCC3)nn2)CC1 | 96.9 | 14.3* | 6.1 | x | -0.5 | i | -1.0
CN(C)C=NC1=C(C#N)C(c2ccc(Br)cc2)c2ccc3ccccc3c2O1 (centres undefined) | x | x | x | -2.7 | x | x | x
Cc1ccccc1-c1noc(-c2ccccc2F)n1 | 86.1 | -2.8 | 3.1 | 1.5 | -2.4 | i | x
Cc1ccc(C(C(=O)NC2CCCCC2)N(CC2CCCO2)C(=O)CNC(=O)c2ccco2)cc1 (centres undefined) | 88.5 | 5.5* | -0.8 | 2.1 | -2.5 | i | -0.9
COc1ccc(OC)c(/C=N/NC(=O)CSc2cc(C)nc3c(OC)cccc23)c1 | 97.8 | 10.2* | -1.1 | x | -0.8 | + | -1.1
COCCn1c(SCC(=O)c2ccccc2)nc2ccccc2c1=O | 91.4 | 7.8* | 0.6 | 5.6 | -3.2 | i | -6.3
CC(=NNC(=O)COc1ccc(C)cc1[N+](=O)[O-])c1ccc2c(c1)OCCO2 | x | x | x | 5.7 | x | x | x
Cc1cc(C)c(C#N)c(SCC(=O)C(C)(C)C)n1 | 102.4 | 0.6 | 0.6 | 2.4 | -0.3 | i | x
CCSc1nnc(-c2ccc(C)cc2)c2ccccc12 | 91.4 | 0.0 | -2.3 | -0.2 | 1.1 | i | x
CCc1nc(CN2CCN(Cc3ccc(F)c(F)c3)C(CCO)C2)c(C)[nH]1 (centres undefined) | 90.0 | 8.6* | 0.2 | 2.2 | 0.7 | i | -1.2
CC(=O)c1cccc(NC(=O)CSc2ccc(-c3ccccn3)nn2)c1 | 94.1 | -5.3 | 1.7 | 2.7 | -0.9 | i | x
Cc1ccc(CNC(=O)C2CCCN(c3ncnc4c3nc3n4CCCCC3)C2)cc1 (centres undefined) | 98.5 | 14.1* | -7.1 | -1.6 | -0.9 | i | -5.3
O=C(Cc1ccc(O)cc1)NN=Cc1cccnc1 | x | x | x | 1.6 | x | x | x
Cc1ccc(C2=NN(CC(=O)NCCC(C)C)C(=O)CC2)cc1 | 98.3 | 1.9 | 3.0 | 0.6 | -0.9 | i | x
CCON=Cc1ccc(OC)c(Oc2nc(OC)cc(OC)n2)c1 | x | x | x | 1.8 | x | x | x
COc1cc(Nc2nc3ccccc3n3nnnc23)cc(OC)c1OC | 97.0 | 10.3* | 11.9 | -16.6 | 0.9 | i | -6.4
COc1cccc(-c2nn(C)c3sc(C(=O)NCCCN(C)Cc4ccccc4)cc23)c1 | 114.5 | -5.1 | 0.6 | -65.3 | -1.0 | i | x
O=C(c1ccc(N2CCOCC2)c([N+](=O)[O-])c1)N1CCN(Cc2ccccc2)CC1 | 100.0 | 5.8* | -0.7 | 6.4 | -1.1 | i | -1.6
COc1ccc(Oc2nc(-c3cccnc3)nc3ccccc23)cc1 | 86.1 | -2.1 | 5.2 | -5.7 | -2.5 | i | x
Cc1cc2c(ncn2C(C)C)c(NS(=O)(=O)c2ccc(F)cc2)c1C | 102.6 | 8.9* | -1.9 | 5.3 | -1.2 | i | -4.4
CC1CCCC(NC(=O)C2c3ccccc3C(=O)N2Cc2cccs2)C1C (centres undefined) | 120.0 | 0.0* | 7.3 | x | -1.6 | i | -6.3
COC(=O)[C@@H]1CCC(C)[C@@H](c2ccc(C)cc2)N1C(=O)c1ccc(C=NOC(C)c2cn(C(CO)Cc3ccccc3)nn2)cc1 (some centres undefined) | x | x | x | 3.2 | x | x | x
